Screens as filed in PubChem.
CDK5 inh: CDK5/p35 (human) kinase inhibition; Q00535+Q15078; 330,000 tested, 0.01% active; Recombinant CDK5/p35, ADP-Glo luminescence, 60 min; inhibition, % at 10 µM; AID 488839;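 active = highest replicate inhibition of at least 50% and at least 75% of replicates reaching 50%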;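 note: plate controls were DMSO neutral control for no effect and GW8510 at 10 µM for full effect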
S100A4 MyoIIA: blocks human S100A4 binding to myosin IIA peptide; P26447; inhibition, % at 10.7 µM; S100A4/TAMRA-MyoIIA peptide fluorescence polarization; 360,000 tested, 0.14% active;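 active = mean inhibition of at least 70% across replicates, with every replicate also reaching that level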
Target sequence (P26447 whole entry, looked up): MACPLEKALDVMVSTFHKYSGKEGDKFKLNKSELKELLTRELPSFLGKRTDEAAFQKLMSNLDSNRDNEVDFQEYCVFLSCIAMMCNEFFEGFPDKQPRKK
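Test system: S100A4 monomer protein; Medium: HEPES pH 7.2 with CaCl2, KCl, NaCl, DTT, Triton; Probe or stimulus: TAMRA-labelled myosin IIA heavy-chain peptide probe, 5 nM; Doses: one dose per compound; Times: polarization read 5 min after assay mix addition, stable 5–60 min; Benchmarks: neutral control DMSO, positive control TFP.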
CAL PDZ FP-1: CAL PDZ (human) peptide binding inhibition; purified CAL PDZ, TMR-peptide fluorescence polarization, 1 h; Q9HD26; 300,000 tested, 0.92% active; inhibition, % at 24.9 µM;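 active = mean inhibition of at least 30% with at least half of replicates also reaching 30%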;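 note: 0% = DMSO neutral control and 100% = excess unlabeled competitor peptide PRC23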
C2C12 statin: suppressors of simvastatin-induced myotoxicity in C2C12 myotubes; ATP luminescence, 48 h; scaled: DMSO 0, geranylgeraniol control 100; rescue of ATP level, % at 7.49 µM; 330,000 tested, 0.78% active; AID 602340;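 active = mean ATP rescue above about 67%, or every replicate alone reaching that limit, limit read from the data, passing the limit was not always enough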;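 note: myotubes were challenged with 10 µM simvastatin during compound exposure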
CAL PDZ FP-2: inhibitors of human CAL PDZ peptide binding; 330,000 tested, 0.02% active; purified CAL PDZ, TMR-peptide fluorescence polarization, 1 h; inhibition, % at 20 µM;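 active = highest replicate inhibition of at least 40%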;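 note: plate controls were DMSO neutral control wells for no effect and unlabeled competitor peptide control wells for full effect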
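material = purified tagged CAL PDZ domain construct (CerCALP) | compound dosing = 20 µM, one dose | times = 1 h at RT | measured by = fluorescence polarization from S- and P-plane intensities, G-factor corrected | read-out = inhibition from polarization loss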
dFosB act: activators of mouse delta FosB homodimer | activation, % at 25 µM | purified delta FosB, TAMRA-CDK5 oligo fluorescence polarization; percent of positive-control signal above neutral wells | P13346 | 340,000 tested, 0.99% active;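 active = mean activation above about 17%, with every replicate also reaching it, limit read from the data, passing the limit was not always enough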
Target sequence (P13346 whole entry, looked up): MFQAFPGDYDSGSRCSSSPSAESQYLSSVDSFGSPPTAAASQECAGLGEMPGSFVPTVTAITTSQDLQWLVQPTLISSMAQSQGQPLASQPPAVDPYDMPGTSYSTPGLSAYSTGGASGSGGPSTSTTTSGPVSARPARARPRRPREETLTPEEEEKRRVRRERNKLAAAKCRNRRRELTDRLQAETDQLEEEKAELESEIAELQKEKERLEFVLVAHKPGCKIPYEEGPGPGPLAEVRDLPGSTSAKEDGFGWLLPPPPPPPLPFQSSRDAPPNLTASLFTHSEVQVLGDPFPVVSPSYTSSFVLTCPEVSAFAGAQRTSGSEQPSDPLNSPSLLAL
Numbers without * were called inactive. Rows were chosen to be rich in hits. Some 2% of all compounds tested hit in one or more screens of this group.

`CN(CC=CCN(C)P(=S)(N1CC1)N1CC1)P(=S)(N1CC1)N1CC1` gave CDK5 inh -1, S100A4 MyoIIA 5, CAL PDZ FP-1 34*, C2C12 statin 11, CAL PDZ FP-2 -1 and dFosB act -3.
For CCN1C(=O)C(=C/C=C/c2ccco2)C(=O)N(CC)C1=S the results were CDK5 inh -16, S100A4 MyoIIA -14, CAL PDZ FP-1 -14, CAL PDZ FP-2 -3 and dFosB act 57*.
Screening CCCCCCn1c(N)c(C(=O)NCCN2CCOCC2)c2nc3ccccc3nc21 returned CDK5 inh -1, CAL PDZ FP-1 -2, C2C12 statin 112*, CAL PDZ FP-2 0 and dFosB act 8.
Cc1cccnc1-n1c(-c2ccco2)nc2ccccc2c1=O was read as CDK5 inh 0, CAL PDZ FP-1 -2, C2C12 statin -4, CAL PDZ FP-2 1 and dFosB act 5.
For O=c1[nH]c(O)c(C=NCCc2ccccc2)c(=O)[nH]1 the results were CDK5 inh 1, S100A4 MyoIIA 3, CAL PDZ FP-1 84*, CAL PDZ FP-2 -1 and dFosB act 11.
`CCOC(=O)C(O)(c1ccc(N(CC)S(=O)(=O)c2ccccc2)cc1)C(F)(F)F` (stereo not given) gave CDK5 inh -1, CAL PDZ FP-1 0, C2C12 statin -14, CAL PDZ FP-2 0 and dFosB act -4.
`COc1cc(/C=C(/C)[N+](=O)[O-])ccc1OCc1ccccc1Cl` gave CDK5 inh -1, CAL PDZ FP-1 0, C2C12 statin 0, CAL PDZ FP-2 -3 and dFosB act 6.
Screening CC(=O)OC1(Cc2ccccc2)CN2CCC1c1ccccc12 (stereo not given) returned CDK5 inh 1, CAL PDZ FP-1 2, C2C12 statin 114*, CAL PDZ FP-2 -1 and dFosB act 2.
Screening O=c1[nH]c(=S)n(C2CC2)c(O)c1C=NCCc1ccccc1 returned S100A4 MyoIIA 2.
`Cn1ccnc1P(=S)(c1nccn1C)N1CCOCC1` gave CDK5 inh 1, CAL PDZ FP-1 -3, C2C12 statin -8, CAL PDZ FP-2 0 and dFosB act 10.
Screening O=C(CN1CCN(Cc2cccc(Cl)c2)C1=O)N1CCC2(CC1)OCCO2 returned CDK5 inh 1, CAL PDZ FP-1 6 and dFosB act 5.
Clc1cccc(C2NCc3ccccc3-n3cccc32)c1 (stereo not given) was read as CDK5 inh 1, S100A4 MyoIIA -3, CAL PDZ FP-1 -4, C2C12 statin 30, CAL PDZ FP-2 0 and dFosB act -7.
Screening O=C1NC(=O)C(=Cc2ccc(N3CCN(C(=O)c4ccccc4)CC3)c([N+](=O)[O-])c2)C(=O)N1 returned CDK5 inh 5, S100A4 MyoIIA 0, CAL PDZ FP-1 -1, CAL PDZ FP-2 -2 and dFosB act -4.
Screening COC(=O)C1=C(c2cccc(Cl)c2)C[C@@H]2CC[C@H]1N2C(=O)N1CCCC1 returned CDK5 inh 0, S100A4 MyoIIA 2, CAL PDZ FP-1 -2, C2C12 statin -5, CAL PDZ FP-2 -1 and dFosB act 3.
Screening O=C(CN1CCN(Cc2ccc(Cl)cc2)C1=O)N1CCC2(CC1)OCCO2 returned CDK5 inh -1, CAL PDZ FP-1 -13, C2C12 statin 87*, CAL PDZ FP-2 0 and dFosB act 0.
Cc1cccc(N2C(=O)NC(=O)/C(=C\c3ccc(N4CCOCC4)cc3)C2=O)c1 was read as CDK5 inh -1, S100A4 MyoIIA -13, CAL PDZ FP-1 56*, CAL PDZ FP-2 -1 and dFosB act 2.
`Cc1nc2ccc(Cl)cn2c1P(=S)(N1CCOCC1)N1CCOCC1` gave CDK5 inh -1, CAL PDZ FP-1 -4, C2C12 statin 93*, CAL PDZ FP-2 0 and dFosB act -4.
For CC12CN3CN(C1)CC(c1ccccc1)(C3)C2=O the results were CDK5 inh 2, CAL PDZ FP-1 -3, C2C12 statin 102*, CAL PDZ FP-2 -2 and dFosB act -4.
Screening O=[N+]([O-])c1ccccc1-c1cc(-c2ccccc2)cc(-c2ccccc2)[n+]1Cc1ccccc1Cl returned S100A4 MyoIIA 2.
